# High-throughput results deposited in PubChem BioAssay by The Scripps Research Institute Molecular Screening Center.
# In the library only some 2.3% were active in any assay of this set; here they are far more common.
# TAAR1 antagonist: human TAAR1 antagonists, primary screen, Fluo-8 calcium fluorescence, CHO RD-HGA16 cells; 360,000 tested, 1.5% active; inhibition, % at 3 µM; Trace amine-associated receptor 1 (Homo sapiens), Q96RJ0; AID 624466, 2012; antagonist;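 active means inhibition above a per-plate cutoff, the mean inhibition of test compounds on that plate plus 3 SD, cut at about 49% in these data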;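 further: 0% = DMSO plus EC80 beta-PEA response and 100% = DMSO alone without agonist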
# Target sequence (Q96RJ0 whole entry, looked up): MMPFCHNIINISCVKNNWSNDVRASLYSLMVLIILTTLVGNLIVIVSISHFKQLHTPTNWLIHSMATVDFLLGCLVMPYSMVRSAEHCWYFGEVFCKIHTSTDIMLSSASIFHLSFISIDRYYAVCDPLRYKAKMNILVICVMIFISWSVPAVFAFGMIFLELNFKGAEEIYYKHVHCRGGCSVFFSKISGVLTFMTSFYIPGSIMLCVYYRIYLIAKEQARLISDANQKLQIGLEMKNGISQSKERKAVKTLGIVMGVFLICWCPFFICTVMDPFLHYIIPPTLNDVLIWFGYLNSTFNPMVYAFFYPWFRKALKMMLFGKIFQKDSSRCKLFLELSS
#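 Assay system: RD-HGA16 CHO cells with stable hTAAR1 and Gα16 / Reagent: EC80 β-phenethylamine stimulus / Doses: 3 µM, single point / Timing: dye loading 75 min at 37 °C, then 30 min room temperature / Measured by: Fluo-8 intracellular calcium dye fluorescence, real-time kinetic reads / Controls: vehicle wells and EC80 agonist wells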
# TAAR1 agonist: human TAAR1 agonists, primary screen, Fluo-8 calcium fluorescence, CHO RD-HGA16 cells; Trace amine-associated receptor 1 (Homo sapiens), Q96RJ0; vehicle wells 0%, saturating PEA agonist 100%; activation, % at 3 µM; 360,000 tested, 0.99% active; AID 624467, 2012;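 active means activation above the mean activation of all test compounds in the run plus 3 SD, cut at about 38% in these data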
#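 Test system: RD-HGA16 (CHO) cells co-expressing Gα16 and hTAAR1 / Benchmarks: DMSO vehicle as 0%, PEA at EC100 as 100% / Repeats: no replicates (n 1) / Measure: % activation from peak over basal fluorescence ratio, DMSO-to-PEA scaled / Timing: 17-24 h plating, Fluo-8 75 min 37 °C, 30 min RT / Technique: kinetic Fluo-8 calcium fluorescence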
# V1R ag counter: agonists of human V1a receptor, primary screen, counter-screen for OXTR agonist project, fluorescence, CHO-V1R cells. Vasopressin V1a receptor (Homo sapiens), P37288. Fluo-8 calcium fluorescence, agonist mode; 0% DMSO, 100% 3 nM vasopressin. activation, % at 3 µM. 320,000 tested, 0.25% active. AID 2797, 2010;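 active means activation above the mean activation of all tested compounds plus 3 SD, per screening run, cut at about 20% in these data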;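 further: signal is peak over basal fluorescence ratio across a 100 second FLIPR read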
# OXTR agonist: human OXTR agonists, primary screen, fluorescence, CHO-OTR cells, Fluo-8 calcium. Oxytocin receptor (Homo sapiens), P30559. Fluo-8 calcium fluorescence; normalized: DMSO 0%, oxytocin 100%. activation, % at 3 µM. 320,000 tested, 0.32% active. AID 2435, 2010;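 active means activation above the mean of all tested compounds plus 3 SD, cutoff set per screening run, cut at about 20% in these data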;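 further: peak over basal fluorescence ratio from a 100 s FLIPR kinetic read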
# Target sequence (P30559 whole entry, looked up): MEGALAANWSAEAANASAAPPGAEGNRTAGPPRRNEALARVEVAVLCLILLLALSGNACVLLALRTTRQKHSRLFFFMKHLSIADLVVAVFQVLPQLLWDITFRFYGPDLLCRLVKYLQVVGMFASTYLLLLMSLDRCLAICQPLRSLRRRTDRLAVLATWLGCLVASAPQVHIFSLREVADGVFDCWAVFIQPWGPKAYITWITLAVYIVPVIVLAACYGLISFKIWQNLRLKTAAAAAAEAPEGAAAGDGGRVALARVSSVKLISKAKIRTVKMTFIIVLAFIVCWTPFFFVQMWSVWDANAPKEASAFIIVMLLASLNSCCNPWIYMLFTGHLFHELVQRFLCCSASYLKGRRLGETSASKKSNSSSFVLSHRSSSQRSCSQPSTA
# OXTR potentiate: human OXTR potentiators, primary screen, fluorescence, CHO-OTR cells, Fluo-8 calcium. Oxytocin receptor (Homo sapiens), P30559. Fluo-8 calcium fluorescence, potentiator mode; 0% = oxytocin EC15, 100% = EC100. activation, % at 3 µM. 320,000 tested, 0.061% active;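 active means activation above that plate's cutoff, the mean activation of tested compounds plus 3 SD, cut at about 6.6% in these data, passing the limit was not always enough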;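 further: 100% uses oxytocin at 75 nM as the full agonist control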
#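 System: human OTR in CHO cells; Also added: sub-maximal oxytocin, roughly EC15; Timing: compound 6 min at room temperature before oxytocin, 100 s read; Technique: Fluo-8 intracellular calcium fluorescence, ex 470-495, em 515-575 nm; Controls: oxytocin EC15 low and EC100 high; Replication: singlicate.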
# TAAR1 nonsel count: nonselective antagonists in TAAR1 counter-screen cells, counter-screen for hTAAR1 antagonist project, cell-based, fluorescence, calcium; shares compounds with TAAR1 antagonist; counterscreen cell line, antagonist mode; inhibition, % at 3 µM; 2,400 tested, 77% active; AID 651780, 2012; in the data active means inhibition above about 22%;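 further: CHO-Ga16 host cells stimulated with ATP at an EC80 level; 0% = agonist EC80 plus vehicle and 100% = vehicle without agonist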
# TAAR1 ant conf: human TAAR1 antagonists, retest of hits, confirmation, cell-based, fluorescence | TAAR1-expressing cells, fluorescence antagonist read-out | 2,400 tested, 40% active | shares compounds with TAAR1 antagonist | inhibition, % at 3 µM; in the data active means inhibition above about 49%;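 further: CHO-Ga16 host cells challenged with agonist PEA near its EC80; 0% = agonist at EC80 plus vehicle and 100% = vehicle with no agonist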
# Ga16 ag counter: calcium activation in Ga16-expressing cells, counter-screen for TAAR1 antagonist project, cell-based, fluorescence; agonist counterscreen; shares compounds with TAAR1 antagonist; activation, % at 3 µM; 2,400 tested, 18% active; in the data active means activation above about 12%;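 further: 0% = vehicle wells and 100% = saturating stimulus response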
# TAAR1 ag counter: TAAR1 activation by candidate antagonists – cell-based, fluorescence, counter-screen for TAAR1 antagonist project; hTAAR1 cell line, agonist mode; 2,400 tested, 2% active; shares compounds with TAAR1 antagonist; activation, % at 3 µM; in the data active means activation above about 37%;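 further: CHO cells stably expressing TAAR1 with calcium dye readout; 0% = DMSO vehicle and 100% = full agonist response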
# * marks the source's active call; other numbers are inactive results; . = no result given.
SMILES,TAAR1 antagonist,TAAR1 agonist,V1R ag counter,OXTR agonist,OXTR potentiate,TAAR1 nonsel count,TAAR1 ant conf,Ga16 ag counter,TAAR1 ag counter
CC(C)(C)C(=O)Nc1ccccc1C(=O)NCc1ccco1,5,-4,0,-2,-4,.,.,.,.
COc1ccc(NC(=O)/C(C#N)=C/c2ccc(Br)o2)cc1,24,0,0,0,-3,.,.,.,.
CC(=O)c1c(C)[nH]c(C(=O)OCC(=O)Nc2ccc(Cl)c(S(=O)(=O)N(C)C)c2)c1C,68*,12,8,5,-7,28*,48,12*,11
COc1ccc(C(=O)OCC(=O)Nc2sccc2C(N)=O)cc1OC,64*,12,5,2,-9,30*,46,10,11
CCOc1ccc(N2C(=O)CC(SCCN)C2=O)cc1 (stereo not given),-9,4,2,3,5,.,.,.,.
CCOc1ccc(-n2c(C)cc(/C=N/NC(=O)C(N)=O)c2C)cc1,-26,-1,-1,0,2,.,.,.,.
COCc1ccc(C(=O)Nc2cccc(S(=O)(=O)N(C)c3ccccc3)c2)cc1,53*,10,7,11,-12,32*,38,8,5
CCOc1ccccc1CN1CCN(CCCc2ccccc2)CC1CCO (stereo not given),-15,7,1,1,8,.,.,.,.
CC1(C)c2[nH]c3ccccc3c2C[C@@H]2C(=O)N(c3ccc(F)cc3F)C(=O)N21,61*,30,9,10,-11,40*,52*,17*,25
Cc1c(C(=O)OCC(=O)NC(=O)NC2CCCCC2)cccc1[N+](=O)[O-],6,8,2,0,-4,.,.,.,.
CC(C)(C)c1cc(-c2csc(Nc3ccccc3)[n+]2Cc2ccc(C(=O)O)cc2)cc(C(C)(C)C)c1O,.,.,-1,0,-5,.,.,.,.
Cc1ccc(S(=O)(=O)c2c(C)nn(C(C)(C)C)c2OC(=O)c2cccs2)cc1,-6,1,-2,-2,-13,.,.,.,.
Cc1ccc2nc(-c3ccc(NC(=O)CSc4nc(N)cc(=O)[nH]4)cc3)sc2c1,103*,0,0,0,-1,11,0,2,3
Cc1ccccc1N(CC(=O)Nc1ccccc1C(=O)NCc1ccco1)S(=O)(=O)c1ccccc1,69*,10,0,-1,-18,31*,47,7,3
CC(C)(C)c1ccc(OCc2ccc(C(=O)N/N=C/c3ccc([N+](=O)[O-])cc3)o2)cc1,53*,13,1,1,-3,31*,44,5,8
Cc1ccc(C(C(=O)NCc2ccc(F)cc2)N(Cc2ccco2)C(=O)c2snc(C(N)=O)c2N)o1 (stereo not given),63*,22,3,3,-7,31*,62*,11,24
Cc1ccc(-c2nc(CS(=O)(=O)CC(=O)NC3CCCCC3C)c(C)o2)cc1 (stereo not given),-43,-2,-2,-1,-9,.,.,.,.
CC(C)(C)c1ccc(-c2nc(-c3ccncc3)no2)cc1,106*,-3,0,-1,-5,15,19,13*,26
CCOC(=O)C1=C(COC(=O)/C=C/c2ccc(Cl)cc2)NC(=O)NC1C (stereo not given),39,6,0,0,2,.,.,.,.
COc1ccc(C(CNC(=O)C2CC2)N(C)C)cc1 (stereo not given),-9,1,1,1,-3,.,.,.,.
CC(=O)Nc1ccc(N/C(N)=N/c2nc(C)cc(C)n2)cc1,0,1,1,0,-8,.,.,.,.
COc1ccccc1-c1cc(C(=O)N/N=C\c2cn(C)nc2C)c2ccccc2n1,2,5,1,-1,-8,.,.,.,.
CCC(C(=O)OCC(=O)Nc1ccc(SC(F)F)cc1)c1ccccc1 (stereo not given),63*,2,.,.,.,39*,53*,3,7
Cc1cc(C(=O)CSc2ccc(F)cc2)cc(C)c1OC(=S)N(C)C,78*,4,0,-1,-27,34*,60*,11,8
N#CCCN(C(=O)COC(=O)c1cccc(S(=O)(=O)N2CCCCCC2)c1)c1ccc(F)cc1,11,5,.,.,.,.,.,.,.
SMILES,TAAR1 antagonist,TAAR1 agonist,V1R ag counter,OXTR agonist,OXTR potentiate,TAAR1 nonsel count,TAAR1 ant conf,Ga16 ag counter,TAAR1 ag counter
N#Cc1ccc2nc(-c3ccc(CN4CCC(c5nc6ccccc6[nH]5)CC4)cc3)c(-c3ccccc3)nc2c1,66*,15,.,.,.,38*,48,11,17
CCn1c(SCC(=O)Nc2ccc(N3CCOCC3)cc2)nnc1-c1ccncc1,-8,1,2,0,-10,.,.,.,.
COc1cc2nc(N(CCCN(C)C)C(=O)c3ccc(S(=O)(=O)N4CCc5ccccc5C4)cc3)sc2cc1OC,-3,22,11,17,-3,.,.,.,.
COc1ccc(/C=N/NC(=O)c2nc(-c3ccccc3)cc(-c3ccccc3)n2)cc1O,63*,11,6,4,-16,35*,53*,6,4
COc1ccc(CC(=O)NC(C)c2nnc(SCCC(=O)Nc3ccccc3)n2C)cc1 (stereo not given),-23,2,-1,-1,0,.,.,.,.
COc1ccc(C(=O)N2N=C(c3ccc(NS(C)(=O)=O)cc3)CC2c2cccs2)cc1 (stereo not given),59*,16,5,1,-11,30*,45,10,11
O=C(Nc1ccc(COc2ccccc2)cc1)c1cccc([N+](=O)[O-])c1,60*,28,2,0,-15,28*,68*,11,27
Cc1cccc(C(=O)NN2C(=O)C3C(c4ccccc4)C=CC(c4ccccc4)C3C2=O)c1 (stereo not given),92*,24,1,0,-6,54*,60*,14*,9
O=C(C1=C[C@@H](c2ccc(C(F)(F)F)cc2)C[C@@H](OCc2ccc(CO)cc2)O1)N1CCN(Cc2ccc3c(c2)OCO3)CC1,55*,10,2,2,-6,32*,34,4,4
CN(C(=O)c1cccc(Nc2ccc(-c3ccc4c(c3)OCCO4)nn2)c1)C1CCCCC1,54*,13,2,-1,-19,13,31,5,15
Cc1nn(-c2ccccc2)c(C)c1C(=O)OCC(=O)N1c2ccccc2NC(=O)C1(C)C,71*,19,1,-2,-21,40*,53*,9,9
